# Measurements as given in ChEMBL document CHEMBL3414569, “Amino acid modified xanthone derivatives: novel, highly promising membrane-active antimicrobials for multidrug-resistant Gram-positive bacterial infections” (J Med Chem, 2015).
# Test system: Staphylococcus aureus
# Assay: Antimicrobial activity against methicillin resistant Staphylococcus aureus DM21455 by broth macrodilution method
# Assay type: functional
# Details: not given
# In short: (§1)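 Broth macrodilution MIC in Mueller Hinton broth following CLSI guidelines. Inoculum was prepared by direct colony suspension from an 18−20 h tryptic soy agar plate.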
row,Structure (SMILES),MIC
1,COc1c(OCC(=O)O)cc2oc3cc(OCC(=O)O)c(CC=C(C)C)c(O)c3c(=O)c2c1CC=C(C)C,> 50 µg/mL
2,COC(=O)C(Cc1cnc[nH]1)NC(=O)COc1cc2oc3cc(OCC(=O)NC(Cc4cnc[nH]4)C(=O)OC)c(OC)c(CC=C(C)C)c3c(=O)c2c(O)c1CC=C(C)C (stereo unspecified),> 50 µg/mL
3,COc1c(OCC(=O)N[C@@H](CCCNC(=N)N)C(=O)OC(C)(C)C)cc2oc3cc(OCC(=O)N[C@@H](CCCNC(=N)N)C(=O)OC(C)(C)C)c(CC=C(C)C)c(O)c3c(=O)c2c1CC=C(C)C,12 µg/mL
4,N=C(N)NCCCCC(=O)Nc1cc(C(F)(F)F)cc(NC(=O)c2cc(C(=O)Nc3cc(C(F)(F)F)cc(NC(=O)CCCCNC(=N)N)c3O[C@@H]3CCNC3)ncn2)c1O[C@@H]1CCNC1 [BRILACIDIN],4 µg/mL
5,COc1c(O)cc2oc3cc(O)c(CC=C(C)C)c(O)c3c(=O)c2c1CC=C(C)C [MANGOSTIN],2 µg/mL
6,CCCCCCCCNCCC[C@@H](C)[C@H]1CC[C@H]2[C@H]3[C@H](OCCCN)C[C@H]4C[C@H](OCCCN)CC[C@]4(C)[C@H]3C[C@H](OCCCN)[C@]12C,0.4 µg/mL

# Test system: not listed separately
# Assay: Retention time of the compound
# Assay type: physicochemical
# Details: not given
# In short: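 Reverse-phase HPLC of 20 μL injections of a 10 μg/mL sample at 1 mL/min. Gradient: 5−55% ACN over 5 min, then 55−95% over 15 min.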
row,Structure (SMILES),Retention_time
1,COc1c(OCC(=O)N[C@@H](CCCNC(=N)N)C(=O)OC(C)(C)C)cc2oc3cc(OCC(=O)N[C@@H](CCCNC(=N)N)C(=O)OC(C)(C)C)c(CC=C(C)C)c(O)c3c(=O)c2c1CC=C(C)C,9.51 min

# Test system: not listed separately
# Assay: Selectivity index, ratio of HC50 for induction of hemolysis in New Zealand white rabbit RBC to MIC for Staphylococcus aureus DM21455
# Details: not given
row,Structure (SMILES),Selectivity Index
1,COc1c(OCC(=O)N[C@@H](CCCNC(=N)N)C(=O)OC(C)(C)C)cc2oc3cc(OCC(=O)N[C@@H](CCCNC(=N)N)C(=O)OC(C)(C)C)c(CC=C(C)C)c(O)c3c(=O)c2c1CC=C(C)C,7
2,N=C(N)NCCCCC(=O)Nc1cc(C(F)(F)F)cc(NC(=O)c2cc(C(=O)Nc3cc(C(F)(F)F)cc(NC(=O)CCCCNC(=N)N)c3O[C@@H]3CCNC3)ncn2)c1O[C@@H]1CCNC1 [BRILACIDIN],44
3,COc1c(O)cc2oc3cc(O)c(CC=C(C)C)c(O)c3c(=O)c2c1CC=C(C)C [MANGOSTIN],5
4,CCCCCCCCNCCC[C@@H](C)[C@H]1CC[C@H]2[C@H]3[C@H](OCCCN)C[C@H]4C[C@H](OCCCN)CC[C@]4(C)[C@H]3C[C@H](OCCCN)[C@]12C,73

# Test system: Bacillus cereus
# Assay: Antimicrobial activity against Bacillus cereus ATCC 11778 by broth macrodilution method
# Assay type: functional
# Details: not given
# In short: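 CLSI broth macrodilution in Mueller Hinton broth. Inoculum was made by direct colony suspension from colonies on an 18−20 h tryptic soy agar plate. The value is the MIC.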
row,Structure (SMILES),MIC
1,COc1c(OCC(=O)O)cc2oc3cc(OCC(=O)O)c(CC=C(C)C)c(O)c3c(=O)c2c1CC=C(C)C,> 50 µg/mL
2,COC(=O)C(Cc1cnc[nH]1)NC(=O)COc1cc2oc3cc(OCC(=O)NC(Cc4cnc[nH]4)C(=O)OC)c(OC)c(CC=C(C)C)c3c(=O)c2c(O)c1CC=C(C)C (stereo unspecified),> 50 µg/mL
3,COc1c(OCC(=O)N[C@@H](CCCNC(=N)N)C(=O)OC(C)(C)C)cc2oc3cc(OCC(=O)N[C@@H](CCCNC(=N)N)C(=O)OC(C)(C)C)c(CC=C(C)C)c(O)c3c(=O)c2c1CC=C(C)C,12 µg/mL
4,N=C(N)NCCCCC(=O)Nc1cc(C(F)(F)F)cc(NC(=O)c2cc(C(=O)Nc3cc(C(F)(F)F)cc(NC(=O)CCCCNC(=N)N)c3O[C@@H]3CCNC3)ncn2)c1O[C@@H]1CCNC1 [BRILACIDIN],4 µg/mL
5,COc1c(O)cc2oc3cc(O)c(CC=C(C)C)c(O)c3c(=O)c2c1CC=C(C)C [MANGOSTIN],2 µg/mL
6,CCCCCCCCNCCC[C@@H](C)[C@H]1CC[C@H]2[C@H]3[C@H](OCCCN)C[C@H]4C[C@H](OCCCN)CC[C@]4(C)[C@H]3C[C@H](OCCCN)[C@]12C,0.4 µg/mL

# Test system: not listed separately
# Assay: Selectivity index, ratio of HC50 for induction of hemolysis in New Zealand white rabbit RBC to MIC for Bacillus cereus ATCC 11778
# Details: not given
row,Structure (SMILES),Selectivity Index
1,COc1c(OCC(=O)N[C@@H](CCCNC(=N)N)C(=O)OC(C)(C)C)cc2oc3cc(OCC(=O)N[C@@H](CCCNC(=N)N)C(=O)OC(C)(C)C)c(CC=C(C)C)c(O)c3c(=O)c2c1CC=C(C)C,7
2,N=C(N)NCCCCC(=O)Nc1cc(C(F)(F)F)cc(NC(=O)c2cc(C(=O)Nc3cc(C(F)(F)F)cc(NC(=O)CCCCNC(=N)N)c3O[C@@H]3CCNC3)ncn2)c1O[C@@H]1CCNC1 [BRILACIDIN],44
3,COc1c(O)cc2oc3cc(O)c(CC=C(C)C)c(O)c3c(=O)c2c1CC=C(C)C [MANGOSTIN],5
4,CCCCCCCCNCCC[C@@H](C)[C@H]1CC[C@H]2[C@H]3[C@H](OCCCN)C[C@H]4C[C@H](OCCCN)CC[C@]4(C)[C@H]3C[C@H](OCCCN)[C@]12C,73

# Test system: not listed separately
# Assay: Selectivity index, ratio of HC50 for induction of hemolysis in New Zealand white rabbit RBC to MIC for Staphylococcus aureus DM09809R
# Details: not given
row,Structure (SMILES),Selectivity Index
1,COc1c(OCC(=O)N[C@@H](CCCNC(=N)N)C(=O)OC(C)(C)C)cc2oc3cc(OCC(=O)N[C@@H](CCCNC(=N)N)C(=O)OC(C)(C)C)c(CC=C(C)C)c(O)c3c(=O)c2c1CC=C(C)C,7
2,N=C(N)NCCCCC(=O)Nc1cc(C(F)(F)F)cc(NC(=O)c2cc(C(=O)Nc3cc(C(F)(F)F)cc(NC(=O)CCCCNC(=N)N)c3O[C@@H]3CCNC3)ncn2)c1O[C@@H]1CCNC1 [BRILACIDIN],44
3,COc1c(O)cc2oc3cc(O)c(CC=C(C)C)c(O)c3c(=O)c2c1CC=C(C)C [MANGOSTIN],5
4,CCCCCCCCNCCC[C@@H](C)[C@H]1CC[C@H]2[C@H]3[C@H](OCCCN)C[C@H]4C[C@H](OCCCN)CC[C@]4(C)[C@H]3C[C@H](OCCCN)[C@]12C,73

# Test system: Staphylococcus aureus
# Assay: Antimicrobial activity against Staphylococcus aureus DM4001 by broth macrodilution method
# Assay type: functional
# Details: not given
# In short: as §1
row,Structure (SMILES),MIC
1,COc1c(OCC(=O)O)cc2oc3cc(OCC(=O)O)c(CC=C(C)C)c(O)c3c(=O)c2c1CC=C(C)C,> 50 µg/mL
2,COC(=O)C(Cc1cnc[nH]1)NC(=O)COc1cc2oc3cc(OCC(=O)NC(Cc4cnc[nH]4)C(=O)OC)c(OC)c(CC=C(C)C)c3c(=O)c2c(O)c1CC=C(C)C (stereo unspecified),> 50 µg/mL
3,COc1c(OCC(=O)N[C@@H](CCCNC(=N)N)C(=O)OC(C)(C)C)cc2oc3cc(OCC(=O)N[C@@H](CCCNC(=N)N)C(=O)OC(C)(C)C)c(CC=C(C)C)c(O)c3c(=O)c2c1CC=C(C)C,12 µg/mL
4,N=C(N)NCCCCC(=O)Nc1cc(C(F)(F)F)cc(NC(=O)c2cc(C(=O)Nc3cc(C(F)(F)F)cc(NC(=O)CCCCNC(=N)N)c3O[C@@H]3CCNC3)ncn2)c1O[C@@H]1CCNC1 [BRILACIDIN],4 µg/mL
5,COc1c(O)cc2oc3cc(O)c(CC=C(C)C)c(O)c3c(=O)c2c1CC=C(C)C [MANGOSTIN],2 µg/mL
6,CCCCCCCCNCCC[C@@H](C)[C@H]1CC[C@H]2[C@H]3[C@H](OCCCN)C[C@H]4C[C@H](OCCCN)CC[C@]4(C)[C@H]3C[C@H](OCCCN)[C@]12C,0.4 µg/mL

# Test system: not listed separately
# Assay: Induction of hemolysis in New Zealand white rabbit RBC after 1 hr
# Assay type: cell-based, Oryctolagus cuniculus, Erythrocyte
# Details: New Zealand white, red blood cells (RBC)
# In short: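 Fresh red blood cells isolated from New Zealand white rabbits. Lysis measured over a compound concentration series; HC50 taken as the concentration lysing 50% of RBCs.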
row,Structure (SMILES),HC50 at 1 h
1,COc1c(OCC(=O)O)cc2oc3cc(OCC(=O)O)c(CC=C(C)C)c(O)c3c(=O)c2c1CC=C(C)C,> 400 µg/mL
2,COC(=O)C(Cc1cnc[nH]1)NC(=O)COc1cc2oc3cc(OCC(=O)NC(Cc4cnc[nH]4)C(=O)OC)c(OC)c(CC=C(C)C)c3c(=O)c2c(O)c1CC=C(C)C (stereo unspecified),> 400 µg/mL
3,COc1c(OCC(=O)N[C@@H](CCCNC(=N)N)C(=O)OC(C)(C)C)cc2oc3cc(OCC(=O)N[C@@H](CCCNC(=N)N)C(=O)OC(C)(C)C)c(CC=C(C)C)c(O)c3c(=O)c2c1CC=C(C)C,79 µg/mL
4,N=C(N)NCCCCC(=O)Nc1cc(C(F)(F)F)cc(NC(=O)c2cc(C(=O)Nc3cc(C(F)(F)F)cc(NC(=O)CCCCNC(=N)N)c3O[C@@H]3CCNC3)ncn2)c1O[C@@H]1CCNC1 [BRILACIDIN],175 µg/mL

# Same assay, conditions: erythrocyte, 1 h
row,Structure (SMILES),MHC
1,CCCCCCCCNCCC[C@@H](C)[C@H]1CC[C@H]2[C@H]3[C@H](OCCCN)C[C@H]4C[C@H](OCCCN)CC[C@]4(C)[C@H]3C[C@H](OCCCN)[C@]12C,29 µg/mL

# Test system: Staphylococcus aureus
# Assay: Antimicrobial activity against methicillin resistant Staphylococcus aureus DM09809R by broth macrodilution method
# Assay type: functional
# Details: not given
# In short: as §1
row,Structure (SMILES),MIC
1,COc1c(OCC(=O)O)cc2oc3cc(OCC(=O)O)c(CC=C(C)C)c(O)c3c(=O)c2c1CC=C(C)C,> 50 µg/mL
2,COC(=O)C(Cc1cnc[nH]1)NC(=O)COc1cc2oc3cc(OCC(=O)NC(Cc4cnc[nH]4)C(=O)OC)c(OC)c(CC=C(C)C)c3c(=O)c2c(O)c1CC=C(C)C (stereo unspecified),> 50 µg/mL
3,COc1c(OCC(=O)N[C@@H](CCCNC(=N)N)C(=O)OC(C)(C)C)cc2oc3cc(OCC(=O)N[C@@H](CCCNC(=N)N)C(=O)OC(C)(C)C)c(CC=C(C)C)c(O)c3c(=O)c2c1CC=C(C)C,12 µg/mL
4,N=C(N)NCCCCC(=O)Nc1cc(C(F)(F)F)cc(NC(=O)c2cc(C(=O)Nc3cc(C(F)(F)F)cc(NC(=O)CCCCNC(=N)N)c3O[C@@H]3CCNC3)ncn2)c1O[C@@H]1CCNC1 [BRILACIDIN],4 µg/mL
5,COc1c(O)cc2oc3cc(O)c(CC=C(C)C)c(O)c3c(=O)c2c1CC=C(C)C [MANGOSTIN],2 µg/mL
6,CCCCCCCCNCCC[C@@H](C)[C@H]1CC[C@H]2[C@H]3[C@H](OCCCN)C[C@H]4C[C@H](OCCCN)CC[C@]4(C)[C@H]3C[C@H](OCCCN)[C@]12C,0.4 µg/mL

# Test system: not listed separately
# Assay: Selectivity index, ratio of HC50 for induction of hemolysis in New Zealand white rabbit RBC to MIC for Staphylococcus aureus DM4001
# Details: not given
row,Structure (SMILES),Selectivity Index
1,COc1c(OCC(=O)N[C@@H](CCCNC(=N)N)C(=O)OC(C)(C)C)cc2oc3cc(OCC(=O)N[C@@H](CCCNC(=N)N)C(=O)OC(C)(C)C)c(CC=C(C)C)c(O)c3c(=O)c2c1CC=C(C)C,7
2,N=C(N)NCCCCC(=O)Nc1cc(C(F)(F)F)cc(NC(=O)c2cc(C(=O)Nc3cc(C(F)(F)F)cc(NC(=O)CCCCNC(=N)N)c3O[C@@H]3CCNC3)ncn2)c1O[C@@H]1CCNC1 [BRILACIDIN],44
3,COc1c(O)cc2oc3cc(O)c(CC=C(C)C)c(O)c3c(=O)c2c1CC=C(C)C [MANGOSTIN],5
4,CCCCCCCCNCCC[C@@H](C)[C@H]1CC[C@H]2[C@H]3[C@H](OCCCN)C[C@H]4C[C@H](OCCCN)CC[C@]4(C)[C@H]3C[C@H](OCCCN)[C@]12C,73
